Converted amounts (≈) assume the structure as drawn.
What was measured:
Type in all cases: functional
Bacteroides fragilis [1] = experiment: Antimicrobial activity against beta lactamase-positive Bacteroides fragilis isolated from intra-abdominal infection and pelvic inflammatory disease patients after 48 hrs by agar dilution method
Summary of the method: (§1)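 CLSI agar dilution on brucella blood agar supplemented with laked sheep blood, hemin and vitamin K. Inocula of about 1 × 10^5 CFU/spot were applied by Steers replicator, and plates were incubated 48 h at 35°C in an anaerobic glove box. MIC was the concentration giving marked growth reduction versus the anaerobic control plate. QC strains were included each run, and β-lactamase was detected by Cefinase disk.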

[2] = test system: Bacteroides thetaiotaomicron; experiment: Antimicrobial activity against beta lactamase-positive Bacteroides thetaiotaomicron isolated from intra-abdominal infection and pelvic inflammatory disease patients after 48 hrs by agar dilution method; summary of the method: as §1
Bacteroides fragilis [3] = experiment: Antimicrobial activity against beta lactamase-positive Bacteroides fragilis isolated from intra-abdominal infection and pelvic inflammatory disease patients after 48 hrs by time kill analysis
Summary of the method: (§2)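 The MIC was read by inspecting macrodilution time-kill tubes. Vials held prereduced brucella broth with 5% laked horse blood cells, hemin 5 μg/ml and vitamin K1 1 μg/ml. Final inoculum was 10^6–10^7 CFU/ml, prepared inside the anaerobe chamber. Vials were incubated 48 h at 35°C in a shaking water bath.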

[4] = test system: Bacteroides thetaiotaomicron; experiment: Antimicrobial activity against beta lactamase-positive Bacteroides thetaiotaomicron isolated from intra-abdominal infection and pelvic inflammatory disease patients after 48 hrs by time kill analysis; summary of the method: as §2
Prevotella intermedia [5] = experiment: Antimicrobial activity against beta lactamase-positive Prevotella intermedia isolated from intra-abdominal infection and pelvic inflammatory disease patients after 48 hrs by time kill analysis; summary of the method: as §2
Finegoldia magna [6] = experiment: Antimicrobial activity against beta lactamase-positive Finegoldia magna isolated from intra-abdominal infection and pelvic inflammatory disease patients after 48 hrs by time kill analysis; summary of the method: as §2
Fusobacterium nucleatum [7] = experiment: Antimicrobial activity against beta lactamase-positive Fusobacterium nucleatum isolated from intra-abdominal infection and pelvic inflammatory disease patients after 48 hrs by time kill analysis; summary of the method: as §2
Clostridium perfringens [8] = experiment: Antimicrobial activity against Clostridium perfringens isolated from intra-abdominal infection and pelvic inflammatory disease patients after 48 hrs by time kill analysis
Summary of the method: (§3)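 Macrodilution in prereduced brucella broth with 5% laked horse blood cells, 5 μg/ml hemin and 1 μg/ml vitamin K1. Final inoculum 10^6 to 10^7 CFU/ml, prepared inside the anaerobe chamber. Vials incubated 48 h at 35°C in a shaking water bath. MIC read by inspecting the time-kill tubes, alongside an antibiotic-free growth control.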

Clostridioides difficile [9] = experiment: Antimicrobial activity against Clostridium difficile isolated from intra-abdominal infection and pelvic inflammatory disease patients after 48 hrs by time kill analysis; summary of the method: as §3
Bacteroides ovatus = experiment: Antimicrobial activity against beta lactamase-positive Bacteroides ovatus isolated from intra-abdominal infection and pelvic inflammatory disease patients after 48 hrs by agar dilution method; summary of the method: as §1
Phocaeicola vulgatus = experiment: Antimicrobial activity against beta lactamase-positive Bacteroides vulgatus isolated from intra-abdominal infection and pelvic inflammatory disease patients after 48 hrs by agar dilution method; summary of the method: as §1
[10] = test system: Parabacteroides distasonis; experiment: Antimicrobial activity against beta lactamase-positive Bacteroides distasonis isolated from intra-abdominal infection and pelvic inflammatory disease patients after 48 hrs by agar dilution method; summary of the method: as §1
Prevotella bivia = experiment: Antimicrobial activity against beta lactamase-positive Prevotella bivia isolated from intra-abdominal infection and pelvic inflammatory disease patients after 48 hrs by agar dilution method; summary of the method: as §1
Prevotella disiens = experiment: Antimicrobial activity against beta lactamase-positive Prevotella disiens isolated from intra-abdominal infection and pelvic inflammatory disease patients after 48 hrs by agar dilution method; summary of the method: as §1
Prevotella intermedia [11] = experiment: Antimicrobial activity against beta lactamase-positive Prevotella intermedia isolated from intra-abdominal infection and pelvic inflammatory disease patients after 48 hrs by agar dilution method; summary of the method: as §1
Prevotella nigrescens = experiment: Antimicrobial activity against beta lactamase-positive Prevotella nigrescens isolated from intra-abdominal infection and pelvic inflammatory disease patients after 48 hrs by agar dilution method; summary of the method: as §1
[12] = test system: Prevotella melaninogenica; experiment: Antimicrobial activity against beta lactamase-positive Prevotella melaninogenica isolated from intra-abdominal infection and pelvic inflammatory disease patients after 48 hrs by agar dilution method; summary of the method: as §1
Prevotella denticola = experiment: Antimicrobial activity against beta lactamase-positive Prevotella denticola isolated from intra-abdominal infection and pelvic inflammatory disease patients after 48 hrs by agar dilution method; summary of the method: as §1
Prevotella corporis = experiment: Antimicrobial activity against beta lactamase-positive Prevotella corporis isolated from intra-abdominal infection and pelvic inflammatory disease patients after 48 hrs by agar dilution method; summary of the method: as §1
Prevotella buccae = experiment: Antimicrobial activity against beta lactamase-positive Prevotella buccae isolated from intra-abdominal infection and pelvic inflammatory disease patients after 48 hrs by agar dilution method; settings: Segatella buccae; summary of the method: as §1
[13] = test system: Porphyromonas asaccharolytica; experiment: Antimicrobial activity against Porphyromonas asaccharolyticus isolated from intra-abdominal infection and pelvic inflammatory disease patients after 48 hrs by agar dilution method; summary of the method: as §1
Porphyromonas gingivalis = experiment: Antimicrobial activity against Porphyromonas gingivalis isolated from intra-abdominal infection and pelvic inflammatory disease patients after 48 hrs by agar dilution method; summary of the method: as §1
Porphyromonas levii = experiment: Antimicrobial activity against Porphyromonas levii isolated from intra-abdominal infection and pelvic inflammatory disease patients after 48 hrs by agar dilution method; summary of the method: as §1
Fusobacterium nucleatum [14] = experiment: Antimicrobial activity against beta lactamase-positive Fusobacterium nucleatum isolated from intra-abdominal infection and pelvic inflammatory disease patients after 48 hrs by agar dilution method; summary of the method: as §1
[15] = test system: Fusobacterium necrophorum; experiment: Antimicrobial activity against Fusobacterium necrophorum isolated from intra-abdominal infection and pelvic inflammatory disease patients after 48 hrs by agar dilution method; summary of the method: as §1
Fusobacterium varium = experiment: Antimicrobial activity against Fusobacterium varium isolated from intra-abdominal infection and pelvic inflammatory disease patients after 48 hrs by agar dilution method; summary of the method: as §1
Fusobacterium mortiferum = experiment: Antimicrobial activity against beta lactamase-positive Fusobacterium mortiferum isolated from intra-abdominal infection and pelvic inflammatory disease patients after 48 hrs by agar dilution method; summary of the method: as §1
Finegoldia magna [16] = experiment: Antimicrobial activity against Finegoldia magna isolated from intra-abdominal infection and pelvic inflammatory disease patients after 48 hrs by agar dilution method; summary of the method: as §1
Parvimonas micra = experiment: Antimicrobial activity against Micromonas micros isolated from intra-abdominal infection and pelvic inflammatory disease patients after 48 hrs by agar dilution method; summary of the method: as §1
[17] = test system: Peptostreptococcus anaerobius; experiment: Antimicrobial activity against Peptostreptococcus anaerobius isolated from intra-abdominal infection and pelvic inflammatory disease patients after 48 hrs by agar dilution method; summary of the method: as §1
Anaerococcus prevotii = experiment: Antimicrobial activity against Anaerococcus prevotii isolated from intra-abdominal infection and pelvic inflammatory disease patients after 48 hrs by agar dilution method; summary of the method: as §1
Anaerococcus tetradius = experiment: Antimicrobial activity against Anaerococcus tetradius isolated from intra-abdominal infection and pelvic inflammatory disease patients after 48 hrs by agar dilution method; summary of the method: as §1
[18] = test system: Peptoniphilus asaccharolyticus; experiment: Antimicrobial activity against Peptoniphilus asaccharolyticus isolated from intra-abdominal infection and pelvic inflammatory disease patients after 48 hrs by agar dilution method; summary of the method: as §1
Clostridium perfringens [19] = experiment: Antimicrobial activity against Clostridium perfringens isolated from intra-abdominal infection and pelvic inflammatory disease patients after 48 hrs by agar dilution method
Summary of the method: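 CLSI agar dilution on brucella blood agar supplemented with laked sheep blood, hemin and vitamin K. Inoculum about 1 × 10^5 CFU/spot, applied by Steers replicator. Plates incubated 48 h at 35°C in an anaerobic glove box. MIC is the concentration giving marked growth reduction versus the anaerobic control plate. Standard QC strains included in each run.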

Clostridioides difficile [20] = experiment: Antimicrobial activity against Clostridium difficile isolated from intra-abdominal infection and pelvic inflammatory disease patients after 48 hrs by agar dilution method; summary of the method: as §1
[Clostridium] innocuum = Antimicrobial activity against Clostridium innocuum isolated from intra-abdominal infection and pelvic inflammatory disease patients after 48 hrs by agar dilution method; summary of the method: as §1
Thomasclavelia ramosa = experiment: Antimicrobial activity against Clostridium ramosum isolated from intra-abdominal infection and pelvic inflammatory disease patients after 48 hrs by agar dilution method; summary of the method: as §1
[21] = test system: Paraclostridium bifermentans; experiment: Antimicrobial activity against Clostridium bifermentans isolated from intra-abdominal infection and pelvic inflammatory disease patients after 48 hrs by agar dilution method; summary of the method: as §1
[22] = test system: Enterocloster clostridioformis; experiment: Antimicrobial activity against Clostridium clostridioforme isolated from intra-abdominal infection and pelvic inflammatory disease patients after 48 hrs by agar dilution method; summary of the method: as §1
[23] = test system: Paeniclostridium sordellii; experiment: Antimicrobial activity against Clostridium sordellii isolated from intra-abdominal infection and pelvic inflammatory disease patients after 48 hrs by agar dilution method; settings: Paraclostridium sordellii; summary of the method: as §1
[24] = test system: Clostridium paraputrificum; experiment: Antimicrobial activity against Clostridium paraputrificum isolated from intra-abdominal infection and pelvic inflammatory disease patients after 48 hrs by agar dilution method; summary of the method: as §1
Clostridium cadaveris = experiment: Antimicrobial activity against Clostridium cadaveris isolated from intra-abdominal infection and pelvic inflammatory disease patients after 48 hrs by agar dilution method; summary of the method: as §1

`Cc1ncc([N+](=O)[O-])n1CCO` [METRONIDAZOLE] gave an MIC50 (Bacteroides fragilis [1]) of 1 µg/mL (≈ 5.84 µM), an MIC90 (Bacteroides fragilis [1]) of 1 µg/mL (≈ 5.84 µM) and an MIC50 [2] of 1 µg/mL (≈ 5.84 µM). For the same molecule, the MIC90 [2] was 1 µg/mL (≈ 5.84 µM), the MIC (Bacteroides fragilis [3]) was 2 µg/mL (≈ 11.7 µM) and the MIC [4] was 1 µg/mL (≈ 5.84 µM). The MIC (Prevotella intermedia [5]) was 0.5 µg/mL (≈ 2.92 µM), the MIC (Finegoldia magna [6]) was 1 µg/mL (≈ 5.84 µM) and the MIC (Fusobacterium nucleatum [7]) was 0.016 µg/mL (≈ 0.0935 µM). It also gave an MIC (Clostridium perfringens [8]) of 2 µg/mL (≈ 11.7 µM), an MIC (Clostridioides difficile [9]) of 0.5 µg/mL (≈ 2.92 µM) and an MIC50 (Bacteroides ovatus) of 1 µg/mL (≈ 5.84 µM). The MIC90 (Bacteroides ovatus) was 2 µg/mL (≈ 11.7 µM), the MIC50 (Phocaeicola vulgatus) was 0.5 µg/mL (≈ 2.92 µM) and the MIC90 (Phocaeicola vulgatus) was 1 µg/mL (≈ 5.84 µM). The MIC [10] was 1 µg/mL (≈ 5.84 µM), the MIC50 [10] was 1 µg/mL (≈ 5.84 µM) and the MIC90 [10] was 1 µg/mL (≈ 5.84 µM). The MIC50 (Prevotella bivia) was 2 µg/mL (≈ 11.7 µM), the MIC90 (Prevotella bivia) was 2 µg/mL (≈ 11.7 µM) and the MIC (Prevotella disiens) was 0.5 µg/mL (≈ 2.92 µM). The MIC50 (Prevotella disiens) was 0.5 µg/mL (≈ 2.92 µM), the MIC90 (Prevotella disiens) was 2 µg/mL (≈ 11.7 µM) and the MIC50 (Prevotella intermedia [11]) was 0.5 µg/mL (≈ 2.92 µM). The MIC90 (Prevotella intermedia [11]) was 2 µg/mL (≈ 11.7 µM), the MIC50 (Prevotella nigrescens) was 0.5 µg/mL (≈ 2.92 µM) and the MIC90 (Prevotella nigrescens) was 1 µg/mL (≈ 5.84 µM). For the same molecule, the MIC50 [12] was 0.5 µg/mL (≈ 2.92 µM), the MIC90 [12] was 1 µg/mL (≈ 5.84 µM) and the MIC50 (Prevotella denticola) was 0.5 µg/mL (≈ 2.92 µM). It also gave an MIC90 (Prevotella denticola) of 1 µg/mL (≈ 5.84 µM), an MIC50 (Prevotella corporis) of 0.5 µg/mL (≈ 2.92 µM) and an MIC90 (Prevotella corporis) of 1 µg/mL (≈ 5.84 µM). For the same molecule, the MIC50 (Prevotella buccae) was 1 µg/mL (≈ 5.84 µM), the MIC90 (Prevotella buccae) was 1 µg/mL (≈ 5.84 µM) and the MIC [13] was ≤ 0.125 µg/mL. For the same molecule, the MIC (Porphyromonas gingivalis) was ≤ 0.125 µg/mL, the MIC (Porphyromonas levii) was ≤ 0.125 µg/mL and the MIC (Fusobacterium nucleatum [14]) was ≤ 0.125 µg/mL. For the same molecule, the MIC50 (Fusobacterium nucleatum [14]) was ≤ 0.125 µg/mL, the MIC90 (Fusobacterium nucleatum [14]) was ≤ 0.125 µg/mL and the MIC [15] was ≤ 0.125 µg/mL. For the same molecule, the MIC50 [15] was ≤ 0.125 µg/mL, the MIC90 [15] was ≤ 0.125 µg/mL and the MIC50 (Fusobacterium varium) was 0.25 µg/mL (≈ 1.46 µM). The MIC90 (Fusobacterium varium) was 0.5 µg/mL (≈ 2.92 µM), the MIC (Fusobacterium mortiferum) was ≤ 0.125 µg/mL and the MIC50 (Fusobacterium mortiferum) was ≤ 0.125 µg/mL. The MIC90 (Fusobacterium mortiferum) was ≤ 0.125 µg/mL, the MIC50 (Finegoldia magna [16]) was 0.5 µg/mL (≈ 2.92 µM) and the MIC90 (Finegoldia magna [16]) was 1 µg/mL (≈ 5.84 µM). For the same molecule, the MIC50 (Parvimonas micra) was 0.25 µg/mL (≈ 1.46 µM), the MIC90 (Parvimonas micra) was 0.5 µg/mL (≈ 2.92 µM) and the MIC50 [17] was 0.5 µg/mL (≈ 2.92 µM). The MIC90 [17] was 1 µg/mL (≈ 5.84 µM), the MIC (Anaerococcus prevotii) was 0.25 µg/mL (≈ 1.46 µM) and the MIC50 (Anaerococcus tetradius) was 2 µg/mL (≈ 11.7 µM). For the same molecule, the MIC50 [18] was 1 µg/mL (≈ 5.84 µM), the MIC90 [18] was 1 µg/mL (≈ 5.84 µM) and the MIC50 (Clostridium perfringens [19]) was 1 µg/mL (≈ 5.84 µM). It also gave an MIC90 (Clostridium perfringens [19]) of 2 µg/mL (≈ 11.7 µM), an MIC50 (Clostridioides difficile [20]) of 0.5 µg/mL (≈ 2.92 µM) and an MIC90 (Clostridioides difficile [20]) of 0.5 µg/mL (≈ 2.92 µM). The MIC50 ([Clostridium] innocuum) was 1 µg/mL (≈ 5.84 µM), the MIC50 (Thomasclavelia ramosa) was 2 µg/mL (≈ 11.7 µM) and the MIC [21] was 0.25 µg/mL (≈ 1.46 µM). The MIC [22] was ≤ 0.125 µg/mL, the MIC [23] was 0.5 µg/mL (≈ 2.92 µM) and the MIC [24] was 0.5 µg/mL (≈ 2.92 µM). For the same molecule, the MIC (Clostridium cadaveris) was 0.25 µg/mL (≈ 1.46 µM).
